Measured values: ChEMBL document CHEMBL3734675, “Synthesis, antimycobacterial and antibacterial activity of fluoroquinolone derivatives containing an 3-alkoxyimino-4-(cyclopropylanimo)methylpyrrolidine moiety” (2015)
Values after ≈ are worked out from the molar mass of the structure shown.

Assays:
Assay type in all cases: functional
[1] = test system: Escherichia coli; assay: Antibacterial activity against Escherichia coli ATCC 25922 after 18 to 24 hrs by two-fold serial dilution method
How it was run: (§1)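 Twofold serial dilution in agar media against Gram-positive and Gram-negative strains. Plates incubated at 35 °C for 18–24 h. MIC read as the lowest compound concentration giving complete inhibition of bacterial growth.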

[2] = test system: Escherichia coli; assay: Antibacterial activity against extended-spectrum beta-lactamase producing Escherichia coli 14-1 after 18 to 24 hrs by two-fold serial dilution method; how it was run: as §1
[3] = test system: Escherichia coli; assay: Antibacterial activity against extended-spectrum beta-lactamase producing Escherichia coli 14-2 after 18 to 24 hrs by two-fold serial dilution method; how it was run: as §1
[4] = test system: Escherichia coli; assay: Antibacterial activity against Escherichia coli 14-1 after 18 to 24 hrs by two-fold serial dilution method; how it was run: as §1
[5] = test system: Escherichia coli; assay: Antibacterial activity against Escherichia coli 14-2 after 18 to 24 hrs by two-fold serial dilution method; how it was run: as §1
[6] = test system: Klebsiella pneumoniae; assay: Antibacterial activity against extended-spectrum beta-lactamase producing Klebsiella pneumoniae 14-17 after 18 to 24 hrs by two-fold serial dilution method; how it was run: as §1
[7] = test system: Klebsiella pneumoniae; assay: Antibacterial activity against extended-spectrum beta-lactamase producing Klebsiella pneumoniae 14-18 after 18 to 24 hrs by two-fold serial dilution method; how it was run: as §1
[8] = test system: Klebsiella pneumoniae; assay: Antibacterial activity against extended-spectrum beta-lactamase producing Klebsiella pneumoniae 14-19 after 18 to 24 hrs by two-fold serial dilution method; how it was run: as §1
[9] = test system: Klebsiella pneumoniae; assay: Antibacterial activity against Klebsiella pneumoniae 14-1 after 18 to 24 hrs by two-fold serial dilution method; how it was run: as §1
[10] = test system: Klebsiella pneumoniae; assay: Antibacterial activity against Klebsiella pneumoniae 14-2 after 18 to 24 hrs by two-fold serial dilution method; how it was run: as §1
[11] = test system: Klebsiella pneumoniae; assay: Antibacterial activity against Klebsiella pneumoniae 14-3 after 18 to 24 hrs by two-fold serial dilution method; how it was run: as §1
[12] = test system: Klebsiella pneumoniae; assay: Antibacterial activity against Klebsiella pneumoniae 14-4 after 18 to 24 hrs by two-fold serial dilution method; how it was run: as §1
[13] = test system: Pseudomonas aeruginosa; assay: Antibacterial activity against Pseudomonas aeruginosa ATCC 27853 after 18 to 24 hrs by two-fold serial dilution method; how it was run: as §1
[14] = test system: Pseudomonas aeruginosa; assay: Antibacterial activity against Pseudomonas aeruginosa 14-9 after 18 to 24 hrs by two-fold serial dilution method; how it was run: as §1
[15] = test system: Pseudomonas aeruginosa; assay: Antibacterial activity against Pseudomonas aeruginosa 14-14 after 18 to 24 hrs by two-fold serial dilution method; how it was run: as §1
[16] = test system: Pseudomonas aeruginosa; assay: Antibacterial activity against Pseudomonas aeruginosa 14-15 after 18 to 24 hrs by two-fold serial dilution method; how it was run: as §1
[17] = test system: Pseudomonas aeruginosa; assay: Antibacterial activity against Pseudomonas aeruginosa 14-16 after 18 to 24 hrs by two-fold serial dilution method; how it was run: as §1
[18] = test system: Staphylococcus aureus; assay: Antibacterial activity against Staphylococcus aureus CMCC 26003 after 18 to 24 hrs by two-fold serial dilution method; how it was run: as §1
[19] = test system: Staphylococcus aureus; assay: Antibacterial activity against methicillin-sensitive Staphylococcus aureus 14-1 after 18 to 24 hrs by two-fold serial dilution method; how it was run: as §1
[20] = test system: Staphylococcus aureus; assay: Antibacterial activity against methicillin-sensitive Staphylococcus aureus 14-3 after 18 to 24 hrs by two-fold serial dilution method; how it was run: as §1
[21] = test system: Staphylococcus aureus; assay: Antibacterial activity against methicillin-sensitive Staphylococcus aureus 14-4 after 18 to 24 hrs by two-fold serial dilution method; how it was run: as §1
[22] = test system: Staphylococcus aureus; assay: Antibacterial activity against methicillin-resistant Staphylococcus aureus 14-4 after 18 to 24 hrs by two-fold serial dilution method
How it was run: (§2)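 Agar media, standard twofold serial dilution. MIC is the lowest concentration giving complete inhibition of bacterial growth after incubation at 35 °C for 18–24 h. Ciprofloxacin and levofloxacin were run as comparators.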

[23] = test system: Staphylococcus aureus; assay: Antibacterial activity against methicillin-resistant Staphylococcus aureus 14-5 after 18 to 24 hrs by two-fold serial dilution method; how it was run: as §2
[24] = test system: Staphylococcus epidermidis; assay: Antibacterial activity against methicillin-sensitive Staphylococcus epidermidis 14-2 after 18 to 24 hrs by two-fold serial dilution method; how it was run: as §1
[25] = test system: Staphylococcus epidermidis; assay: Antibacterial activity against methicillin-resistant Staphylococcus epidermidis 14-21 after 18 to 24 hrs by two-fold serial dilution method; how it was run: as §2
[26] = test system: Staphylococcus epidermidis; assay: Antibacterial activity against methicillin-resistant Staphylococcus epidermidis 14-22 after 18 to 24 hrs by two-fold serial dilution method; how it was run: as §2
[27] = test system: Staphylococcus epidermidis; assay: Antibacterial activity against methicillin-resistant Staphylococcus epidermidis 14-37 after 18 to 24 hrs by two-fold serial dilution method; how it was run: as §2
[28] = test system: Staphylococcus epidermidis; assay: Antibacterial activity against methicillin-resistant Staphylococcus epidermidis 14-39 after 18 to 24 hrs by two-fold serial dilution method; how it was run: as §2
[29] = test system: Streptococcus pneumoniae; assay: Antibacterial activity against methicillin-resistant Streptococcus pneumoniae ATCC 19615 after 18 to 24 hrs by two-fold serial dilution method; how it was run: as §2
[30] = test system: Enterococcus faecium; assay: Antibacterial activity against Enterococcus faecium 14-2 after 18 to 24 hrs by two-fold serial dilution method; how it was run: as §1
[31] = test system: Enterococcus faecium; assay: Antibacterial activity against Enterococcus faecium 14-5 after 18 to 24 hrs by two-fold serial dilution method; how it was run: as §1
[32] = test system: Enterococcus faecium; assay: Antibacterial activity against Enterococcus faecium 14-6 after 18 to 24 hrs by two-fold serial dilution method; how it was run: as §1
[33] = test system: Enterococcus faecalis; assay: Antibacterial activity against Enterococcus faecalis 14-1 after 18 to 24 hrs by two-fold serial dilution method; how it was run: as §1
[34] = test system: Enterococcus faecalis; assay: Antibacterial activity against Enterococcus faecalis 14-2 after 18 to 24 hrs by two-fold serial dilution method; how it was run: as §1
[35] = test system: Staphylococcus aureus; assay: Potency index, ratio of ciprofloxacin MIC to compound MIC for methicillin-resistant Staphylococcus aureus 14-4
[36] = test system: Staphylococcus aureus; assay: Potency index, ratio of ciprofloxacin MIC to compound MIC for methicillin-resistant Staphylococcus aureus 14-5
[37] = test system: Staphylococcus epidermidis; assay: Potency index, ratio of ciprofloxacin MIC to compound MIC for methicillin-resistant Staphylococcus epidermidis 14-21
[38] = test system: Staphylococcus epidermidis; assay: Potency index, ratio of ciprofloxacin MIC to compound MIC for methicillin-resistant Staphylococcus epidermidis 14-22
[39] = test system: Staphylococcus epidermidis; assay: Potency index, ratio of ciprofloxacin MIC to compound MIC for methicillin-resistant Staphylococcus epidermidis 14-37
[40] = test system: Staphylococcus epidermidis; assay: Potency index, ratio of ciprofloxacin MIC to compound MIC for methicillin-resistant Staphylococcus epidermidis 14-39
[41] = test system: Enterococcus faecium; assay: Potency index, ratio of ciprofloxacin MIC to compound MIC for Enterococcus faecium 14-2
[42] = test system: Enterococcus faecium; assay: Potency index, ratio of ciprofloxacin MIC to compound MIC for Enterococcus faecium 14-5
[43] = test system: Enterococcus faecium; assay: Potency index, ratio of ciprofloxacin MIC to compound MIC for Enterococcus faecium 14-6
[44] = test system: Enterococcus faecalis; assay: Potency index, ratio of ciprofloxacin MIC to compound MIC for Enterococcus faecalis 14-1
[45] = test system: Enterococcus faecalis; assay: Potency index, ratio of ciprofloxacin MIC to compound MIC for Enterococcus faecalis 14-2
[46] = test system: Staphylococcus aureus; assay: Potency index, ratio of levofloxacin MIC to compound MIC for methicillin-resistant Staphylococcus aureus 14-4
[47] = test system: Staphylococcus aureus; assay: Potency index, ratio of levofloxacin MIC to compound MIC for methicillin-resistant Staphylococcus aureus 14-5
[48] = test system: Staphylococcus epidermidis; assay: Potency index, ratio of levofloxacin MIC to compound MIC for methicillin-resistant Staphylococcus epidermidis 14-21
[49] = test system: Staphylococcus epidermidis; assay: Potency index, ratio of levofloxacin MIC to compound MIC for methicillin-resistant Staphylococcus epidermidis 14-22
[50] = test system: Staphylococcus epidermidis; assay: Potency index, ratio of levofloxacin MIC to compound MIC for methicillin-resistant Staphylococcus epidermidis 14-37
[51] = test system: Staphylococcus epidermidis; assay: Potency index, ratio of levofloxacin MIC to compound MIC for methicillin-resistant Staphylococcus epidermidis 14-39
[52] = test system: Enterococcus faecium; assay: Potency index, ratio of levofloxacin MIC to compound MIC for Enterococcus faecium 14-2
[53] = test system: Enterococcus faecium; assay: Potency index, ratio of levofloxacin MIC to compound MIC for Enterococcus faecium 14-5
[54] = test system: Enterococcus faecium; assay: Potency index, ratio of levofloxacin MIC to compound MIC for Enterococcus faecium 14-6
[55] = test system: Enterococcus faecalis; assay: Potency index, ratio of levofloxacin MIC to compound MIC for Enterococcus faecalis 14-1
[56] = test system: Enterococcus faecalis; assay: Potency index, ratio of levofloxacin MIC to compound MIC for Enterococcus faecalis 14-2

O=C(O)c1cn2c3c(c(N4C/C(=N/OCc5ccccc5)C(CNC5CC5)C4)c(F)cc3c1=O)OC[C@@H]2CF (stereo partly specified)
MIC [1]: 1 µg/mL (≈ 1.86 µM) | MIC [2]: 4 µg/mL (≈ 7.43 µM) | MIC [3]: > 64 µg/mL | MIC [4]: > 64 µg/mL | MIC [5]: > 64 µg/mL | MIC [6]: 64 µg/mL (≈ 119 µM) | MIC [7]: 32 µg/mL (≈ 59.4 µM) | MIC [8]: 32 µg/mL (≈ 59.4 µM) | MIC [9]: 64 µg/mL (≈ 119 µM) | MIC [10]: 32 µg/mL (≈ 59.4 µM) | MIC [11]: 64 µg/mL (≈ 119 µM) | MIC [12]: > 64 µg/mL | MIC [13]: 32 µg/mL (≈ 59.4 µM) | MIC [14]: 32 µg/mL (≈ 59.4 µM) | MIC [15]: 64 µg/mL (≈ 119 µM) | MIC [16]: 64 µg/mL (≈ 119 µM) | MIC [17]: 32 µg/mL (≈ 59.4 µM) | MIC [18]: < 0.008 µg/mL | MIC [19]: 1 µg/mL (≈ 1.86 µM) | MIC [20]: 0.015 µg/mL (≈ 0.0279 µM) | MIC [21]: 0.03 µg/mL (≈ 0.0557 µM) | MIC [22]: 2 µg/mL (≈ 3.71 µM) | MIC [23]: 4 µg/mL (≈ 7.43 µM) | MIC [24]: 8 µg/mL (≈ 14.9 µM) | MIC [25]: 2 µg/mL (≈ 3.71 µM) | MIC [26]: 2 µg/mL (≈ 3.71 µM) | MIC [27]: 2 µg/mL (≈ 3.71 µM) | MIC [28]: 2 µg/mL (≈ 3.71 µM) | MIC [29]: 0.125 µg/mL (≈ 0.232 µM) | MIC [30]: 1 µg/mL (≈ 1.86 µM) | MIC [31]: 8 µg/mL (≈ 14.9 µM) | MIC [32]: 8 µg/mL (≈ 14.9 µM) | MIC [33]: 1 µg/mL (≈ 1.86 µM) | MIC [34]: 0.25 µg/mL (≈ 0.464 µM) | Ratio [35]: 2 | Ratio [36]: 2 | Ratio [37]: 2 | Ratio [38]: 2 | Ratio [39]: 2 | Ratio [40]: 2 | Ratio [41]: 2 | Ratio [42]: 2 | Ratio [43]: 2 | Ratio [44]: 2 | Ratio [45]: 2 | Ratio [46]: 2 | Ratio [47]: 2 | Ratio [48]: 2 | Ratio [49]: 2 | Ratio [50]: 2 | Ratio [51]: 2 | Ratio [52]: 2 | Ratio [53]: 2 | Ratio [54]: 2 | Ratio [55]: 2 | Ratio [56]: 2
